# Laboratory results reported in ChEMBL document CHEMBL3352115, “Discovery of APD334: Design of a Clinical Stage Functional Antagonist of the Sphingosine-1-phosphate-1 Receptor” (ACS Med Chem Lett, 2014).
# Active and inactive are the calls of the source. The rule behind the calls is not given here.
# Experiments:
# [1] = Cmax in mouse at 1 mg/kg, iv or 1 mg/kg, po; format: ADME, organism-based; conditions: in vivo
# Summary of the method: (§1)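 Preclinical iv/po PK; amorphous free acid dosed orally as a suspension in 0.5% methyl cellulose; clearance and Vss from intravenous administration.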
# [2] = Cmax in Sprague-Dawley rat at 1000 mg/kg; format: ADME, organism-based; parameters: dose 1000 mg/kg; conditions: in vivo
# Summary of the method: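 Sprague–Dawley rats dosed at 300 and 1000 mg/kg in a separate dose-proportionality exposure study; Cmax determined.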
# [3] = target: Sphingosine 1-phosphate receptor 1 (Homo sapiens, UniProt P21453); experiment: Agonist activity at human S1P1 receptor by beta-arrestin recruitment assay relative to S1P
# [4] = Tmax in monkey at 1 mg/kg, iv or 3 mg/kg, po; format: ADME, organism-based, Macaca mulatta; conditions: rhesus monkey, in vivo
# [5] = Systemic clearance in dog at 1 mg/kg, iv; format: ADME, organism-based, Canis lupus familiaris; parameters: dose 1 mg/kg, route intravenous; conditions: in vivo
# [6] = Ratio of plasma concentration in Sprague-Dawley rat at 14.5 ug/hr/kg dosed as constant infusion to IC50 for reduction in peripheral lymphocyte count in orally dosed rat; format: ADME, organism-based; conditions: in vivo, po
# Summary of the method: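 Male Sprague–Dawley rats received a 48 h constant infusion at 14.5 μg/h/kg, and plasma drug concentration was taken at the 48 h time point. […] The ratio is the 48 h plasma concentration divided by that IC50.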
# [7] = Tmax in rat at 1 mg/kg, iv or 1 mg/kg, po; format: ADME, organism-based; conditions: in vivo
# [8] = Volume of distribution at steady state in mouse at 1 mg/kg, iv; format: ADME, organism-based; parameters: dose 1 mg/kg, route intravenous; conditions: in vivo, read-out: Vdss
# [9] = system: Mus musculus; experiment: Prevention of onset and severity of disease in C57Bl/6 mouse experimental autoimmune encephalomyelitis model of multiple sclerosis at 0.3 to 3 mg/kg dosed once daily beginning on day 3 and continued to day 25; format: functional, organism-based
# Summary of the method: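 Female C57Bl/6 mice immunized with MOG35–55 as autoantigen; oral dosing once daily from day 3 to day 25 in 0.5% methylcellulose vehicle; clinical scores followed beyond end of dosing.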
# [10] = target: Sphingosine 1-phosphate receptor 1 (Macaca mulatta) (UniProt H9EUW9); experiment: Agonist activity at monkey S1P1 receptor assessed as cAMP accumulation by HTRF assay relative to S1P; format: functional
# Summary of the method: (§2)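 HTRF cyclase (cAMP) functional assay at S1P1 of each species; EC50 taken as mean of three or more replicates; efficacy given as % agonism relative to S1P.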
# [11] = Elimination half life in dog at 3 mg/kg, po; format: ADME, organism-based, Canis lupus familiaris; parameters: dose 3 mg/kg, route oral; conditions: in vivo, read-out: beta t1/2 (converted); summary of the method: as §1
# [12] = system: Canis familiaris; experiment: Effect on pulse pressure in telemeterized dog up to 40 mg/kg; format: ADME, organism-based, Canis lupus familiaris; parameters: dose 40 mg/kg; conditions: in vivo
# Summary of the method: (§3)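 Telemeterized dogs dosed at levels up to 40 mg/kg; pulse pressure, heart rate, body temperature and ECG parameters monitored.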
# [13] = Ratio of drug level in brain to plasma of Sprague-Dawley rat at 14.5 ug/hr/kg dosed as constant infusion measured after 48 hrs; format: ADME, organism-based; conditions: iv, read-out: BPR
# Summary of the method: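 Male Sprague–Dawley rats given 48 h constant infusion at 14.5 μg/h/kg; brain and plasma concentrations measured at 48 h to give B/P ratio.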
# [14] = target: Sphingosine 1-phosphate receptor 1 (Rattus norvegicus) (UniProt P48303); experiment: Agonist activity at rat S1P1 receptor assessed as cAMP accumulation by HTRF assay relative to S1P; format: functional; summary of the method: as §2
# [15] = system: Mus musculus; experiment: Systemic clearance in mouse at 1 mg/kg, iv relative to liver blood flow; format: ADME, organism-based; parameters: dose 1 mg/kg, route intravenous; conditions: in vivo
# [16] = Oral bioavailability in rat at 1 mg/kg; format: ADME, organism-based; conditions: in vivo
# [17] = target: Sphingosine 1-phosphate receptor 1 (Rattus norvegicus, UniProt P48303); experiment: Agonist activity at rat S1P1 receptor assessed as cAMP accumulation by HTRF assay; format: functional; summary of the method: as §2
# [18] = system: Rattus norvegicus; experiment: Induction of body weight regain in Lewis rat collagen-induced arthritis model at 3 mg/kg, po qd measured on day 17 (reference value: 160.3 +/- 2.3 g); format: functional
# [19] = Drug level in Sprague-Dawley rat brain at 14.5 ug/hr/kg dosed as constant infusion measured after 48 hrs; format: ADME, organism-based; conditions: iv, read-out: Drug uptake
# Summary of the method: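 Male Sprague–Dawley rats given constant infusion at 14.5 μg/h/kg for 48 h; brain and plasma concentrations measured at 48 h.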
# [20] = Oral bioavailability in mouse at 1 mg/kg; format: ADME, organism-based; conditions: in vivo
# [21] = Cmax in rat at 1 mg/kg, iv or 1 mg/kg, po; format: ADME, organism-based; conditions: in vivo
# [22] = target: Voltage-gated inwardly rectifying potassium channel KCNH2 (Homo sapiens, UniProt Q12809); experiment: Inhibition of human ERG by patch clamp assay
# [23] = system: Rattus norvegicus; experiment: Systemic clearance in rat at 1 mg/kg, iv relative to liver blood flow; format: ADME, organism-based; parameters: dose 1 mg/kg, route intravenous; conditions: in vivo
# [24] = target: Cytochrome P450 1A2 (Homo sapiens, UniProt P05177); experiment: Inhibition of CYP1A2 (unknown origin); format: ADME
# [25] = Half life in dog liver microsomes; format: ADME, Canis lupus familiaris
# Summary of the method: (§4)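 Stability on incubation with liver microsomes of each species; half-life reported.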
# [26] = system: Canis familiaris; experiment: Effect on ECG parameters in telemeterized dog up to 40 mg/kg; format: ADME, organism-based, Canis lupus familiaris; parameters: dose 40 mg/kg; conditions: in vivo; summary of the method: as §3
# [27] = Oral bioavailability in rat; format: ADME, organism-based; conditions: in vivo
# [28] = Half life in rat liver microsomes; format: ADME; summary of the method: as §4
# [29] = Half life in monkey liver microsomes; format: ADME, Macaca mulatta; conditions: rhesus monkey; summary of the method: as §4
# [30] = Systemic clearance in mouse at 1 mg/kg, iv; format: ADME, organism-based; parameters: dose 1 mg/kg, route intravenous; conditions: in vivo
# [31] = system: Rattus norvegicus; experiment: Toxicity in Sprague-Dawley rat assessed as mortality at 1000 mg/kg during 14 day repeat dose study; format: organism-based; parameters: dose 1000 mg/kg; conditions: in vivo, 336 h
# Summary of the method: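 14-day repeat-dose rat toxicity study with dose groups of 30, 100, 300 and 1000 mg/kg; animals monitored for tolerability, mortality and CNS clinical signs.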
# [32] = target: Sphingosine 1-phosphate receptor 3 (Homo sapiens, UniProt Q99500); experiment: Agonist activity at human S1P3 receptor by beta-arrestin recruitment assay
# [33] = AUC (0 to infinity) in mouse at 1 mg/kg, iv or 1 mg/kg, po; format: ADME, organism-based; conditions: plasma; summary of the method: as §1
# [34] = system: Salmonella typhimurium; experiment: Genotoxicity in Salmonella typhimurium in absence of rat liver S9 fraction by Ames bacterial reverse mutation assay; format: toxicity, organism-based; conditions: salmonella enterica subsp. enterica serovar typhimurium
# [35] = Elimination half life in monkey at 3 mg/kg, po; format: ADME, organism-based, Macaca mulatta; parameters: dose 3 mg/kg, route oral; conditions: rhesus monkey, in vivo, read-out: beta t1/2 (converted); summary of the method: as §1
# [36] = Volume of distribution at steady state in rat at 1 mg/kg, iv; format: ADME, organism-based; parameters: dose 1 mg/kg, route intravenous; conditions: in vivo, read-out: Vdss
# [37] = system: Rattus norvegicus; experiment: Reduction in ankle diameter in Lewis rat collagen-induced arthritis model at 3 mg/kg, po qd measured on day 17 (reference value: +/- inches); format: functional
# Summary of the method: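 Female Lewis rats with collagen-induced arthritis, prophylactic daily oral dosing; ankle diameter (inches) and body weight recorded at day 17 end point; mean ± SEM.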
# [38] = Tmax in dog at 1 mg/kg, iv or 3 mg/kg, po; format: ADME, organism-based, Canis lupus familiaris; conditions: in vivo
# [39] = target: Sphingosine-1-phosphate receptor 1 (Canis lupus familiaris) (UniProt W5VNF7); experiment: Agonist activity at dog S1P1 receptor assessed as cAMP accumulation by HTRF assay relative to S1P; format: functional; summary of the method: as §2
# [40] = system: Rattus norvegicus; experiment: Reduction in peripheral lymphocyte count in orally dosed rat measured after 24 hrs; format: ADME, organism-based
# [41] = Protein binding in rat plasma; format: ADME, cell-free; conditions: read-out: PPB (converted)
# [42] = system: Rattus norvegicus; experiment: Improvement histological parameters of knee and ankles in Lewis rat collagen-induced arthritis model at 1 mg/kg, po qd measured on day 17; format: functional, organism-based; parameters: dose 1 mg/kg; conditions: Ankle/Knee
# Chain of Sphingosine 1-phosphate receptor 1 (Rattus norvegicus) (P48303 whole entry): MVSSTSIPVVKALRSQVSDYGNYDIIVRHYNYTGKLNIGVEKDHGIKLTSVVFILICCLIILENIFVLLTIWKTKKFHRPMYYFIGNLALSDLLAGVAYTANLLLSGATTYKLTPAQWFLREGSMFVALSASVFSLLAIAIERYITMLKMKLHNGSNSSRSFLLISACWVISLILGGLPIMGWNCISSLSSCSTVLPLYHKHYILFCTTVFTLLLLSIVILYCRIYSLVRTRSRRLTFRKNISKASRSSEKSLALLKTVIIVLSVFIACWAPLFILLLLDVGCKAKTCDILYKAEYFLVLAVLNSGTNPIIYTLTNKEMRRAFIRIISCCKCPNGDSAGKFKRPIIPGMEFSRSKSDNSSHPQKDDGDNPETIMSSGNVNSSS
# Chain of Sphingosine 1-phosphate receptor 1 (Rattus norvegicus, UniProt P48303) (P48303 whole entry): as above
# Chain of Voltage-gated inwardly rectifying potassium channel KCNH2 (Q12809 whole entry): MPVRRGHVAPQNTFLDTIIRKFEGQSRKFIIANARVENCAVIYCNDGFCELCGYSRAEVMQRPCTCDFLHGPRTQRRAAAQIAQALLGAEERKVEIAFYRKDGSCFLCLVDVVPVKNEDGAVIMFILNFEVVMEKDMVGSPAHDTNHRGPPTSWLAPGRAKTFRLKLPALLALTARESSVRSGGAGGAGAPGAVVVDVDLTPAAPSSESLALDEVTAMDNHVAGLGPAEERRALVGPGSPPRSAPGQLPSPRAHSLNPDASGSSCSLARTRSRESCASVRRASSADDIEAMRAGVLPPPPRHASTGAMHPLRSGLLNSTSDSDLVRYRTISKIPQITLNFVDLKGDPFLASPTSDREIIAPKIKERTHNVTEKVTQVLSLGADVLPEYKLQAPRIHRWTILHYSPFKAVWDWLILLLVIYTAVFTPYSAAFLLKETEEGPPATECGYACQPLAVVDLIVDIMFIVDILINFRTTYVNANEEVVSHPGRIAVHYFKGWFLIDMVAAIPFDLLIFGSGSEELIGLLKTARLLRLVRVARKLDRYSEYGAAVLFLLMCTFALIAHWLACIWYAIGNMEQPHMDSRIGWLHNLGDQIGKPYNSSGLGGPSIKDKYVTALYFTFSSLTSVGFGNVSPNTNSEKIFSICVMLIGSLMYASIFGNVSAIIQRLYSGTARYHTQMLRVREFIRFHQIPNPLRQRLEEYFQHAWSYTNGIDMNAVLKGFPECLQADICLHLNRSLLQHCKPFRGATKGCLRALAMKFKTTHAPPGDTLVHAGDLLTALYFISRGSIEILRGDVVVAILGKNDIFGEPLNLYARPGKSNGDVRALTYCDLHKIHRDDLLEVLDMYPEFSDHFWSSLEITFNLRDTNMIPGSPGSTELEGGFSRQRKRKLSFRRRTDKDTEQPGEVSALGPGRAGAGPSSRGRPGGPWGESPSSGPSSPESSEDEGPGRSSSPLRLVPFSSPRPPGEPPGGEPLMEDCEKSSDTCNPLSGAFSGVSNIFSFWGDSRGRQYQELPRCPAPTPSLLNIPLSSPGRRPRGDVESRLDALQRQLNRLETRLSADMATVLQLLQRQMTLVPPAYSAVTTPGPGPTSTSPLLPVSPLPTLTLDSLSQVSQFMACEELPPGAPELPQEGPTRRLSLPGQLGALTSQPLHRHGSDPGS
# Chain of Cytochrome P450 1A2 (P05177 whole entry): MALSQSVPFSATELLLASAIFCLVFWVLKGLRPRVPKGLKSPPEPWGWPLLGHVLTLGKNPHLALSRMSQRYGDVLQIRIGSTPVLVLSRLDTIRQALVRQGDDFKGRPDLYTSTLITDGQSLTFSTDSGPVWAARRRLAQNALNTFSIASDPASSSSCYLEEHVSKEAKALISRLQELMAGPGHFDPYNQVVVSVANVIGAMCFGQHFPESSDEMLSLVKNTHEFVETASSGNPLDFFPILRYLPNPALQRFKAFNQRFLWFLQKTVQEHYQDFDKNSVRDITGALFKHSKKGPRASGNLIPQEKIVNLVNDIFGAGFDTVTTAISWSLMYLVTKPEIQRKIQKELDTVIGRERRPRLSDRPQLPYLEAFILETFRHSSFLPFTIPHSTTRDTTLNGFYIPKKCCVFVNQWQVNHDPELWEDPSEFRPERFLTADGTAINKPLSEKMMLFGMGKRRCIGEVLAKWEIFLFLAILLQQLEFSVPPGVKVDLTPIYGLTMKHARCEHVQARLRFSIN
# Chain of Sphingosine-1-phosphate receptor 1 (Canis lupus familiaris) (W5VNF7 as listed by the source): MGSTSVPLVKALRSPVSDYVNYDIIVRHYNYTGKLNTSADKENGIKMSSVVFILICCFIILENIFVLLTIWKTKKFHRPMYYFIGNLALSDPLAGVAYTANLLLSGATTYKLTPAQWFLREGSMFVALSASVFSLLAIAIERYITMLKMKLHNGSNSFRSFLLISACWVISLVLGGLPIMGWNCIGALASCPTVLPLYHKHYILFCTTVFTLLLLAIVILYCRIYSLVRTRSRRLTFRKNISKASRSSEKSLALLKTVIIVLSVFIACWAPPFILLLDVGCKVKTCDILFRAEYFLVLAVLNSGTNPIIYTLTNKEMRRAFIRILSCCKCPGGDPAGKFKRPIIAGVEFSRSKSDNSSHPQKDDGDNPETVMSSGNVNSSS
# Chain of Sphingosine 1-phosphate receptor 3 (Q99500 whole entry): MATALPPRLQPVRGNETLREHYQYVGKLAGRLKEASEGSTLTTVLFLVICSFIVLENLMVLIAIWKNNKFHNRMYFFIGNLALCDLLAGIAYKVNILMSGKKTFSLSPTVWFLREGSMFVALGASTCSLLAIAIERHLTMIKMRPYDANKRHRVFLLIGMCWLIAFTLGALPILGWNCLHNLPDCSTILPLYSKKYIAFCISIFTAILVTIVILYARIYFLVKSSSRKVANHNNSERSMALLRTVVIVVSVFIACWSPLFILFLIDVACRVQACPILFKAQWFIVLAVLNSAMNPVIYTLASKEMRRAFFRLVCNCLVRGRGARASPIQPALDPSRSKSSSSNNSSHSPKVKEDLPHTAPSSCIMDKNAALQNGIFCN
# Chain of Sphingosine 1-phosphate receptor 1 (Macaca mulatta) (H9EUW9 as listed by the source): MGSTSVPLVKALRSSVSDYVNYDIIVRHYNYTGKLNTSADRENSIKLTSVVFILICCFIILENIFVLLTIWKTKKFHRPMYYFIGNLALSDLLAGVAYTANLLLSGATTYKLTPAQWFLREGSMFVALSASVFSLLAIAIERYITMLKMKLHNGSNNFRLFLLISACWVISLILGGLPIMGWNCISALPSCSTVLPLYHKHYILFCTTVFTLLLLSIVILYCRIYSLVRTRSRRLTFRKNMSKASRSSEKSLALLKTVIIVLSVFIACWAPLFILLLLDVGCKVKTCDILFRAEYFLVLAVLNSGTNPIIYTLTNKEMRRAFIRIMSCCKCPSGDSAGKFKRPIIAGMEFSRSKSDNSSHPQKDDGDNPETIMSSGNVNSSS
# Chain of Sphingosine 1-phosphate receptor 1 (Homo sapiens, UniProt P21453) (P21453 whole entry): as the sequence (H9EUW9 as listed by the source) above, with S3P, L12H, T37I, R41K, P189S, M241I, D365E counted along it
compound,measurement,setting,value
O=C(O)C[C@H]1CCc2c1[nH]c1ccc(OCc3ccc(C4CCCC4)c(C(F)(F)F)c3)cc21 [ETRASIMOD],Cmax,[1],780 ng/mL
same,Cmax,[2],183 µM
same,Emax,[3],110%
same,Tmax,[4],3.33 h
same,clearance,[5],0.23 mL/min/kg
same,Ratio,[6],2
same,Tmax,[7],7.33 h
same,Vd,[8],1.93 L/kg
same,Activity,[9],Active
same,Emax,[10],95%
same,half-life,[11],28.8 h
same,Activity,[12],Non-toxic
same,Kp at 48 h,[13],1.9
same,Emax,[14],99%
same,CL,[15],2%
same,bioavailability,[16],54%
same,EC50,[17],0.32 nM
same,Activity,[18],182.3 g
same,concentration at 48 h,[19],0.21 µM
same,bioavailability,[20],100%
same,Cmax,[21],218 ng/mL
same,IC50,[22],> 30000 nM
same,CL,[23],3.45%
same,IC50,[24],> 50000 nM
same,half-life,[25],> 1 h
same,Activity,[26],Non-toxic
same,bioavailability,[27],54%
same,half-life,[28],> 1 h
same,half-life,[29],> 1 h
same,clearance,[30],1.83 mL/min/kg
same,Activity,[31],Toxic
same,EC50,[32],> 10000 nM
same,AUC(0-inf),[33],10300 ng·h/mL
same,Activity,[34],Non-toxic
same,half-life,[35],6.37 h
same,Vd,[36],1.61 L/kg
same,Activity,[37],0.269 inches
same,Tmax,[38],7.33 h
same,Emax,[39],87%
same,IC50,[40],51 nM
same,fraction unbound,[41],0.02
same,Activity,[42],Active
